Assay results as given in ChEMBL document CHEMBL3351269, “Phenylimidazoles as potent and selective inhibitors of coagulation factor XIa with in vivo antithrombotic activity” (J Med Chem, 2014).

Assays:
Trypsin = Trypsin (Homo sapiens, UniProt P07477+P07478+P35030); assay: Inhibition of human coagulation trypsin using N-benzoyl-Ile-Glu-(OH, OMe)-Gly-Arg-pNA as substrate by spectrophotometric analysis; format: protein assay
Procedure, shortened: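 Purified enzymes (α-thrombin; trypsin) in 100 mM sodium phosphate pH 7.5, 200 mM NaCl, 0.5% PEG 8000, 1% DMSO final, room temperature. Enzyme added last to substrate ± inhibitor, with substrate and inhibitor in excess. pNA release read at 405 nm over 10−120 min. IC50 from duplicate runs over 8−11 concentrations, then converted to Ki assuming competitive inhibition, using Km.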

[1] = Inhibition of rabbit coagulation thrombin using pyro-Glu-Pro-Argp-NA as substrate by spectrophotometric analysis; parameters: species or system Oryctolagus cuniculus
[2] = Mean residence time in rabbit plasma at 0.5 mg/kg, iv; format: ADME, organism-based, Oryctolagus cuniculus; parameters: dose 0.5 mg/kg, route intravenous
Procedure, shortened: (§1)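 Single iv dose of 0.5 mg/kg in rabbits; concentrations measured in rabbit plasma.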

Coagulation factor X = Coagulation factor X (Homo sapiens, UniProt P00742); assay: Inhibition of human coagulation factor 10a using N-benzoyl-Ile-Glu-(OH, OMe)-Gly-Arg-pNA as substrate by spectrophotometric analysis
Procedure, shortened: (§2)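 Purified human enzymes; reaction started by adding enzyme to substrate with or without inhibitor, excess substrate and inhibitor over enzyme, 1% DMSO, room temperature, 10–120 min. pNA read at 405 nm. FXIa, FXIIa and chymotrypsin in HEPES pH 7.4 with NaCl, KCl and PEG; FXa and kallikrein in phosphate pH 7.5; FVIIa in HEPES with CaCl2. IC50 from duplicates over 8–11 concentrations, converted to Ki assuming competitive inhibition.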

[3] = Volume of distribution at steady state in rabbit plasma at 0.5 mg/kg, iv; format: ADME, organism-based, Oryctolagus cuniculus; parameters: dose 0.5 mg/kg, route intravenous; settings: read-out: Vdss; procedure, shortened: as §1
[4] = Inhibition of rabbit plasma kallikrein using H-D-Pro-Phe-Arg-pNA as substrate; format: cell-free, Oryctolagus cuniculus
Coagulation factor VII = molecular target: T1, Coagulation factor VII (Oryctolagus cuniculus, UniProt P98139); assay: Inhibition of rabbit coagulation factor 7a using H-(D)-Ile-Pro-Arg-pNA as substrate by spectrophotometric analysis
T1 sequence (P98139 whole entry): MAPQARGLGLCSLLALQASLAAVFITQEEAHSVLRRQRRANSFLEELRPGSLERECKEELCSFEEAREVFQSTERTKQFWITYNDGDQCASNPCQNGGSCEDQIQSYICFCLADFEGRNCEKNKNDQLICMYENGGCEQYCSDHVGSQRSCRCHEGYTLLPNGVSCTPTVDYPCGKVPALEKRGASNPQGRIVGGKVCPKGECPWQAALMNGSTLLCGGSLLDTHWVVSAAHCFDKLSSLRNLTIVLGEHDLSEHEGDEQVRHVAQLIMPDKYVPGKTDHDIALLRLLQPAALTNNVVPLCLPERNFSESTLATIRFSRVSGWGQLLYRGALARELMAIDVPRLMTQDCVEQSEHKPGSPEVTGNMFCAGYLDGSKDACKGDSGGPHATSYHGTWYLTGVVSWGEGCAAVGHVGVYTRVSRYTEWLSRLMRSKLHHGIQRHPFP

[5] = Inhibition of human coagulation chymotrypsin using MeO-Suc-Arg-Pro-Tyr-pNA as substrate by spectrophotometric analysis; procedure, shortened: as §2
Plasma kallikrein = Plasma kallikrein (Homo sapiens, UniProt P03952); assay: Inhibition of human plasma kallikrein using H-D-Pro-Phe-Arg-pNA as substrate; procedure, shortened: as §2
[6] = Cmax in rabbit plasma at 0.5 mg/kg, iv; format: ADME, organism-based, Oryctolagus cuniculus; parameters: dose 0.5 mg/kg, route intravenous; procedure, shortened: as §1
Coagulation factor XII = molecular target: T2, Coagulation factor XII (Homo sapiens, UniProt P00748); assay: Inhibition of human coagulation factor 12a using H-(D)-CHT-Gly-Arg-pNA as substrate by spectrophotometric analysis; procedure, shortened: as §2
T2 sequence (P00748 whole entry): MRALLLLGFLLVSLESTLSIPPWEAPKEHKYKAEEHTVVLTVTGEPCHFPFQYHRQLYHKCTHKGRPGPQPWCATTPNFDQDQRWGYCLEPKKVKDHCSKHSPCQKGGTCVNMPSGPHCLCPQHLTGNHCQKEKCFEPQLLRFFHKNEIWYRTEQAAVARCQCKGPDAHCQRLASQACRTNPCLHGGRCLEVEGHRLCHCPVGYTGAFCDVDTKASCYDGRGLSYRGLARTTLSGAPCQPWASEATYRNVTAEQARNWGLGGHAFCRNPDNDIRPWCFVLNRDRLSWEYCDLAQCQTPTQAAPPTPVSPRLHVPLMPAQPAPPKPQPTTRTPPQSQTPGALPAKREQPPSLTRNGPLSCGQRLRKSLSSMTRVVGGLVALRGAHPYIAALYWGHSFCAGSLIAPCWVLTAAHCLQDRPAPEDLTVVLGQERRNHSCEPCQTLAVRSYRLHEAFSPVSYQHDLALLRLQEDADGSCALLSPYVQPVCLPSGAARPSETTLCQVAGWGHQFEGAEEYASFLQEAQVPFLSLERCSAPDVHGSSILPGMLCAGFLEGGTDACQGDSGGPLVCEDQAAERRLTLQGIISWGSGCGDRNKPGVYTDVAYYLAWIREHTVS

[7] = Inhibition of rabbit coagulation factor 11a using p-nitroaniline as substrate assessed as substrate hydrolysis by spectrophotometrically; parameters: species or system Oryctolagus cuniculus
[8] = Anticoagulant activity in rabbit plasma assessed as concentration required to 2 fold prolong clotting time by aPTT assay; format: functional, Oryctolagus cuniculus
Coagulation factor IX = Coagulation factor IX (Homo sapiens, UniProt P00740); assay: Inhibition of human coagulation factor 9a by spectrophotometric analysis
Procedure, shortened: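 Purified human factor IXa; buffer 50 mM Tris pH 7.4, 100 mM NaCl, 5 mM CaCl2, 0.5% PEG 8000, 2% DMSO; room temperature. Reaction started with enzyme added to substrate ± inhibitor, in excess substrate and inhibitor, for 10–120 min. Rate read as pNA A405 or AMC fluorescence. Duplicate IC50s from 8–11 concentrations; Ki = IC50/(1+[S]/Km), assuming competitive inhibition.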

[9] = Anticoagulant activity in healthy human plasma assessed as concentration required to 2 fold prolong clotting time by aPTT assay; format: functional
Procedure, shortened: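 Citrated human plasma from healthy volunteers (one-tenth volume 0.11 M buffered citrate; spun 2000g, 10 min, kept on ice). Inhibitor from 10 mM DMSO stock, diluted in plasma, up to seven concentrations. aPTT with Alexin: plasma warmed 1 min at 37 °C, reagent added, CaCl2 2 min later. Duplicates, as ratio to baseline. EC2x by linear interpolation, as total plasma concentration.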

Oryctolagus cuniculus = assay: Clearance in rabbit plasma at 0.5 mg/kg, iv; format: ADME, organism-based; parameters: dose 0.5 mg/kg, route intravenous; settings: in vivo; procedure, shortened: as §1

Sequence of Plasma kallikrein (P03952 20-390 limits assumed): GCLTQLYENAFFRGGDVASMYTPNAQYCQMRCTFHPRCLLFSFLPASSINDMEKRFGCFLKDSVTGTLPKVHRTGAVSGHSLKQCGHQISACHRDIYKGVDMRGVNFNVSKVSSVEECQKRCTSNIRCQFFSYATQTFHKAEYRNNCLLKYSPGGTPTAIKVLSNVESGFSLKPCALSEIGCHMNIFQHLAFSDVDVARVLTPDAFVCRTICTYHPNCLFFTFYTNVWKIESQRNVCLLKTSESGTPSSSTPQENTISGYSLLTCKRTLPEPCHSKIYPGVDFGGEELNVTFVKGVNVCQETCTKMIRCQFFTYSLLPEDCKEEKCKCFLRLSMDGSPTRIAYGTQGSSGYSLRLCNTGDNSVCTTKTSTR
Sequence of Plasma kallikrein (P03952 391-638 limits assumed): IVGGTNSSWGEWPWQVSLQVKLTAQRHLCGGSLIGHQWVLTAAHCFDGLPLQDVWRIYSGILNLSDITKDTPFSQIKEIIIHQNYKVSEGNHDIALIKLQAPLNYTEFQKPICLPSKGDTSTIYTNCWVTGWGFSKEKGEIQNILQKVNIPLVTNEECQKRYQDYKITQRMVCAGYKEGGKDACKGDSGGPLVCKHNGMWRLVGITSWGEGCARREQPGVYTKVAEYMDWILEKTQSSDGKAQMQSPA
Sequence of Coagulation factor X (P00742 41-179 limits assumed): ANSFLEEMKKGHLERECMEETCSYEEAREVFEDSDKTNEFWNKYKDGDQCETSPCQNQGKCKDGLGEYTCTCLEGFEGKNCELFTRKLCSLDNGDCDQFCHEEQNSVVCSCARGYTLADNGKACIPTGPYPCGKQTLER
Sequence of Coagulation factor X (P00742 235-488 limits assumed): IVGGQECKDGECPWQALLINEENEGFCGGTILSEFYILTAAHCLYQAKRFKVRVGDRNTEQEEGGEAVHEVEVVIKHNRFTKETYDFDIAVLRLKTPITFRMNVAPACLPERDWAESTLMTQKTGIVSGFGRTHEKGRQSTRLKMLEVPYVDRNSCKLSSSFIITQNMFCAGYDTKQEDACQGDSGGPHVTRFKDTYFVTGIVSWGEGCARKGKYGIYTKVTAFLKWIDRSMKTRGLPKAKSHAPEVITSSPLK
Sequence of Coagulation factor IX (P00740 47-191 limits assumed): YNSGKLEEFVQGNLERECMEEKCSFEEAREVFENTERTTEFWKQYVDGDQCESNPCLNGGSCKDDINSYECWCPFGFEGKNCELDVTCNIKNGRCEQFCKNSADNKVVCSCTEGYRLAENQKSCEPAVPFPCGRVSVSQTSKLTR
Sequence of Coagulation factor IX (P00740 227-461 limits assumed): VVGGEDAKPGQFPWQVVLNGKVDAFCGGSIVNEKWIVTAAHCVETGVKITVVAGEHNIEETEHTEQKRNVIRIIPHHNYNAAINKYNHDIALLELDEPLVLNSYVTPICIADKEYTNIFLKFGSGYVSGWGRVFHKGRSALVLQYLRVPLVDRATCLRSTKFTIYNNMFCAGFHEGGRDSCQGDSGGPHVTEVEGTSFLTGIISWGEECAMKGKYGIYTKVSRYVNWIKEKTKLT

Ki (Trypsin): 0.023 µM
Ki [1]: > 20 µM
MRT [2]: 36 min
Ki (Coagulation factor X): 6.39 µM
Vd [3]: 0.7 L/kg
Ki [4]: 0.021 µM
Ki (Coagulation factor VII): 10 µM
Ki [5]: > 20.8 µM
Ki (Plasma kallikrein): 0.005 µM
Cmax [6]: 2470 nM
Ki (Coagulation factor XII): 9.22 µM
Ki [7]: 0.0006 µM
Ki (Coagulation factor IX): > 34.9 µM
clearance (Oryctolagus cuniculus): 20 mL/min/kg
SMILES: NC[C@H]1CC[C@H](C(=O)N[C@@H](Cc2ccccc2)c2nc(-c3ccc4c(N)n[nH]c4c3)c(Cl)[nH]2)CC1.O=C(O)C(F)(F)F
2aPTT [8]: 2 µM
2aPTT [9]: 1 µM
